From ChEMBL document CHEMBL1955770, “Inhibition of S/G2 phase CDK4 reduces mitotic fidelity” (J Biol Chem, 2006)
Each block holds one compound with its values, some of them ahead of it. The source made the active and inactive calls. The rule behind the calls is not given here.

Assays:
HeLa [1] = test: Cell cycle arrest in human HeLa cells transfected with cyclin D3 siRNA assessed as delay in progression into mitosis at 2 uM measured after 8 to 20 hr post hydroxyurea-synchrony release by time-lapse microscopy; assay type: functional, cell-based
In short: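 HeLa cells transfected with 20 nM cyclin D3 siRNA number 1 or scrambled siRNA, then synchronized by overnight 2 mM hydroxyurea block and released. Treated with CDK4 inhibitor, siRNA, or both; entry into mitosis followed by time-lapse microscopy.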

HeLa [2] = test: Cell cycle arrest in human HeLa cells assessed as accumulation at G1 phase at 2 uM treated 4 hr and measured 8 hr post double thymidine-synchrony release using propidium iodide staining by FACS analysis (reference value: 6 %); assay type: functional
MDA-MB-453 = test: Toxicity in human MDA-MB-453 cells at 8 uM by MTT assay; assay type: cell-based; conditions: mda-mb-453, 8 µM
HeLa [3] = test: Cell cycle arrest in synchronized human HeLa cells assessed as time required to reach anaphase/telophase at 2 uM by time-lapse microscopy (reference value: 78+/-51 mins); assay type: functional
HeLa [4] = test: Decrease in survivin protein expression in human HeLa cells at 2 uM measured 14 hr post thymidine-synchrony release by immunoblot analysis; assay type: functional, cell-based
In short: (§1)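 Synchronized HeLa cells given 2 μM CDK4 inhibitor in early S phase and harvested at set times post-release. Lysed in supplemented NETN buffer on ice for 20 min. Lysates run on SDS-PAGE and immunoblotted for survivin, borealin and other chromosomal passenger proteins, with ECL detection. Cyclin D3 served as loading control.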

A2058 [5] = test: Cell cycle arrest in human A2058 cells assessed as accumulation at G2/M phase at 2 uM treated 1 hr and measured 12 hr post double hydroxyurea-synchrony release using propidium iodide staining by FACS analysis (reference value: 39 %); assay type: functional
RKO = test: Antiproliferative activity against human RKO cells assessed as inhibition of S phase after 48 hrs by MTT assay; assay type: functional, cell-based
In short: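 Cells grown in DMEM with 3 mM HEPES and 10% Serum Supreme at 37 °C, 5% CO2. Proliferation read by MTT assay 48 h after drug addition; IC50 given as mean of two separate determinations, each in duplicate.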

A2058 [6] = test: Cell cycle arrest in human A2058 cells assessed as accumulation at G2/M phase at 2 uM treated 1 hr and measured 10 hr post double hydroxyurea-synchrony release using propidium iodide staining by FACS analysis (reference value: 65 %); assay type: functional
A2058 [7] = test: Cell cycle arrest in human A2058 cells assessed as accumulation at S phase at 2 uM treated 1 hr and measured 10 hr post double hydroxyurea-synchrony release using propidium iodide staining by FACS analysis (reference value: 35 %); assay type: functional
COLO 205 = test: Toxicity in human COLO205 cells at 8 uM by MTT assay; assay type: cell-based; conditions: colo 205, 8 µM
HeLa [8] = test: Cell cycle arrest in human HeLa cells assessed as accumulation at G1 phase at 2 uM treated 4 hr and measured 10 hr post double thymidine-synchrony release using propidium iodide staining by FACS analysis (reference value: 68 %); assay type: functional
HeLa [9] = test: Cell cycle arrest at G2 phase in human HeLa cells at 2 uM treated 8 hr and measured 12 hr post-synchrony release using Propidium iodide staining by FACS analysis in presence of ATM/ATR signaling inhibitor caffiene; assay type: functional, cell-based
HeLa [10] = test: Cell cycle arrest in human HeLa cells assessed as accumulation at S phase at 2 uM treated 2 hr and measured 8 hr post double thymidine-synchrony release using propidium iodide staining by FACS analysis (reference value: 8 %); assay type: functional
In short: (§2)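 Cells harvested at set times post-release, fixed in 70% ethanol, stained with 5 μg/ml propidium iodide plus 0.5 mg/ml RNase A, and analysed by flow cytometry. Cell-cycle phase fractions calculated by ModFit.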

[11] = target: Hepatocyte growth factor receptor (Homo sapiens, UniProt P08581); test: Inhibition of c-Met using fluorescent substrate by IMAP assay
In short: (§3)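 Run in-house using IMAP: phosphorylated fluorescent peptide substrate binds preferentially to immobilized metal beads, which quantifies kinase activity. ATP at 3× the Km of each enzyme.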

A2058 [12] = test: Cell cycle arrest in human A2058 cells assessed as effect on G2/M phase progression at 2 uM treated 6 hr post double hydroxyurea-synchrony release using propidium iodide staining by FACS analysis; assay type: functional, cell-based
HeLa [13] = test: Cell cycle arrest in human HeLa cells assessed as accumulation at G1 phase at 2 uM treated 2 hr and measured 10 hr post double thymidine-synchrony release using propidium iodide staining by FACS analysis (reference value: 68 %); assay type: functional
HeLa [14] = test: Cell cycle arrest in synchronized human HeLa cells assessed as re-joining to form single binuclear cells at 2 uM by time-lapse microscopy; assay type: functional, cell-based
[15] = target: Cyclin-dependent kinase 4 (Homo sapiens) (UniProt P11802); test: Inhibition of CDK4-mediated Rb phosphorylation at ser 795 in human HCT116 cells at IC50 after 24 hrs by immunoblot analysis; assay type: cell-based; conditions: HCT-116
In short: (§4)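 Asynchronous HCT-116 cells (DMEM, 3 mM HEPES, 10% serum, 37 °C, 5% CO₂) were given increasing inhibitor doses for 4 or 24 h. Lysis in NETN with phosphatase and protease inhibitors, then SDS-PAGE, nitrocellulose transfer and immunoblot for phospho-Rb (Ser-795) with HRP secondary and chemiluminescence.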

HeLa [16] = test: Decrease in borealin protein expression in human HeLa cells at 2 uM measured 14 hr post thymidine-synchrony release by immunoblot analysis; assay type: functional, cell-based; in short: as §1
HeLa [17] = test: Induction of abberent mitosis in human HeLa cells assessed as lagging chromosomes at astral side of spindle microtubules at 2 uM treated 1 hr and measured 12 hr post thymidine-synchrony release by fluorescence microscopy; assay type: functional, cell-based
HeLa [18] = test: Cell cycle arrest in Rb-deficient human HeLa cells assessed as accumulation at sub-diploid phase at 2 uM after 24 hrs by FACS analysis; assay type: functional
In short: (§5)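 Ethanol-fixed cells stained with propidium iodide/RNase A, DNA content read by FACS, phase and sub-diploid fractions calculated with ModFit.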

HeLa [19] = test: Cell cycle arrest in human HeLa cells assessed as time delay in progression through G2/M phase at 2 uM treated at 4 hr post double thymidine-synchrony release using propidium iodide staining by FACS analysis; assay type: functional; in short: as §2
HeLa [20] = test: Cell cycle arrest in human HeLa cells assessed as accumulation at S phase at 2 uM treated 6 hr and measured 10 hr post double thymidine-synchrony release using propidium iodide staining by FACS analysis (reference value: 1 %); assay type: functional; in short: as §2
HeLa [21] = test: Cell cycle arrest in human HeLa cells assessed as accumulation at G2/M phase at 2 uM treated 6 hr and measured 10 hr post double thymidine-synchrony release using propidium iodide staining by FACS analysis (reference value: 31 %); assay type: functional; in short: as §2
NCI-H460 = test: Toxicity in human H460a cells at IC50 after 3 days by MTT assay; assay type: cell-based; conditions: nci-h460, 72 h
[22] = target: Proto-oncogene tyrosine-protein kinase Src (Homo sapiens, UniProt P12931); test: Inhibition of Src using fluorescent substrate by IMAP assay; in short: as §3
[23] = target: Cyclin-dependent kinase 4 (Homo sapiens) (UniProt P11802); test: Inhibition of CDK4-mediated Rb phosphorylation at ser 795 in human HCT116 cells at IC50 after 4 hrs by immunoblot analysis; assay type: cell-based; conditions: HCT-116; in short: as §4
[24] = Cell cycle arrest in Rb-competent human SK-MEL-13 cells assessed as accumulation at S phase at 2 uM after 24 hrs by FACS analysis; assay type: functional; in short: as §5

Chain of Cyclin-dependent kinase 4 (Homo sapiens) (P11802 whole entry): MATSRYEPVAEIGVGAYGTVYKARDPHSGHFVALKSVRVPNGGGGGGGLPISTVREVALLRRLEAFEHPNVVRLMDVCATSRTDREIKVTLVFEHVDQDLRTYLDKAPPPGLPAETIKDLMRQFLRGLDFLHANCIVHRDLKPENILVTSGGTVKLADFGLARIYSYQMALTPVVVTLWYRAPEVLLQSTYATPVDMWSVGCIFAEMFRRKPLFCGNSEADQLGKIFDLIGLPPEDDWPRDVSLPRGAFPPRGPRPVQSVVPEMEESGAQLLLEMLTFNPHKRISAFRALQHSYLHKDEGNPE
Chain of Hepatocyte growth factor receptor (P08581 whole entry): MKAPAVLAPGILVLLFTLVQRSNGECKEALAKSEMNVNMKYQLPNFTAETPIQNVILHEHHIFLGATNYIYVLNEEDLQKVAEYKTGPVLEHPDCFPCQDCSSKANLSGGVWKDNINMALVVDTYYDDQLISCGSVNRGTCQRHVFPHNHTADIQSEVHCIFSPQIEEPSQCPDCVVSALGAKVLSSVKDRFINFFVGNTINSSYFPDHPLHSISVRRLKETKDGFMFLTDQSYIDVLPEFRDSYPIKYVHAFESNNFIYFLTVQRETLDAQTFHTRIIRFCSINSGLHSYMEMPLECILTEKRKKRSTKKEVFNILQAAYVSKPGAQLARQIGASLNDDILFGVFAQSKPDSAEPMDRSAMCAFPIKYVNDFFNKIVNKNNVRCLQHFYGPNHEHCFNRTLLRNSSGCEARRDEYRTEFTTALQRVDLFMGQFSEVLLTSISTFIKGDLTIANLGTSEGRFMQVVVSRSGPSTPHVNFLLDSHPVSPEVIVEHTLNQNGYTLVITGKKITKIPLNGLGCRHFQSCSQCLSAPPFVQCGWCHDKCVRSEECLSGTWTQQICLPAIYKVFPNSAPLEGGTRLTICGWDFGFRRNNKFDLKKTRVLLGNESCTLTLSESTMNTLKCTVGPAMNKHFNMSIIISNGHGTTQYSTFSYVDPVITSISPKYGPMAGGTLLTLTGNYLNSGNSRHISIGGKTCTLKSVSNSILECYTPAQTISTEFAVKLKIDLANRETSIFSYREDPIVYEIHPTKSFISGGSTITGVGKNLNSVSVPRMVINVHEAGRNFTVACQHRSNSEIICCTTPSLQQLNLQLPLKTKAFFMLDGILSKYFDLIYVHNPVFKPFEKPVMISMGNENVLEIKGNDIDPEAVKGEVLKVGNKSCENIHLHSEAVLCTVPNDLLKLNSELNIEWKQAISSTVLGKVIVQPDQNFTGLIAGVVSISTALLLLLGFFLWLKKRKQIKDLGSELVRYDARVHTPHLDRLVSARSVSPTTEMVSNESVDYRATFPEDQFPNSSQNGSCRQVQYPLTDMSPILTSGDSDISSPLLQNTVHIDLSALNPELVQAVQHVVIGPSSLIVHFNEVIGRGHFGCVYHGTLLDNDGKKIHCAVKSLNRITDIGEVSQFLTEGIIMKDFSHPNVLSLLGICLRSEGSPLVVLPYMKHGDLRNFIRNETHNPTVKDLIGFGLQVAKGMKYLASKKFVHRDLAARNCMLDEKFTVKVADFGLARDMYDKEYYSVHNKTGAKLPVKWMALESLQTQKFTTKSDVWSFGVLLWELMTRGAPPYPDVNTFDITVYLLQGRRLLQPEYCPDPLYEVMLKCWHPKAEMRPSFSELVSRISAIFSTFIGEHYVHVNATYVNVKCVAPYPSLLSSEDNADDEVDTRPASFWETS
Chain of Proto-oncogene tyrosine-protein kinase Src (P12931 2-536 limits assumed): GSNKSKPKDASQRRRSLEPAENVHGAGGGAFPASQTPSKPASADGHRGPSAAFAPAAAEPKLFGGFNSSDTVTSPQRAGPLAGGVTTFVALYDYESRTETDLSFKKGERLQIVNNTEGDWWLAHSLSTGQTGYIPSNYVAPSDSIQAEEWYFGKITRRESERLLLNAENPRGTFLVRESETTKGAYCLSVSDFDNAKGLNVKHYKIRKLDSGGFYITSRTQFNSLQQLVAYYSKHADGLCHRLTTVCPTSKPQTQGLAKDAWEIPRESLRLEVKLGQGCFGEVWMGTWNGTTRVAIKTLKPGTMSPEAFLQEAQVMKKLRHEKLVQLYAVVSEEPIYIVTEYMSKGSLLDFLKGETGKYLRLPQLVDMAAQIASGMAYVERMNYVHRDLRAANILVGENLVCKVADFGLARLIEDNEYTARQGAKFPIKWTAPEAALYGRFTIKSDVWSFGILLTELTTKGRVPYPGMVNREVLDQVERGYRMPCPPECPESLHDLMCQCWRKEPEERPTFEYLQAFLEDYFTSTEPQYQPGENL

IC50 [11]: > 20 µM
inhibition [15]: Active
IC50 [22]: 3.48 µM
inhibition [23]: Active
SMILES: COc1cccc(C(=O)c2sc(Nc3ccc(N4CCN(C(C)C)CC4)cc3)nc2N)c1
Activity (HeLa [1]): Active
Activity (HeLa [2]): 5%
Activity (MDA-MB-453): Toxic
Time (HeLa [3]): 152 min
Activity (HeLa [4]): Active
Activity (A2058 [5]): 60%
IC50 (RKO): 0.54 µM
Activity (A2058 [6]): 57%
Activity (A2058 [7]): 36%
Activity (COLO 205): Toxic
Activity (HeLa [8]): 12%
Activity (HeLa [9]): Active
Activity (HeLa [10]): 9%
Activity (A2058 [12]): inactive
Activity (HeLa [13]): 4%
Activity (HeLa [14]): Active
Activity (HeLa [16]): Active
Activity (HeLa [17]): Active
Activity (HeLa [18]): 10%
Time (HeLa [19]): 2 h
Activity (HeLa [20]): 1%
Activity (HeLa [21]): 43%
Activity (NCI-H460): Toxic
Activity [24]: 7%

IC50 [11]: > 20 µM
inhibition [15]: Active
IC50 [22]: 3.21 µM
inhibition [23]: Active
SMILES: CN1CCN(c2ccc(Nc3nc(N)c(C(=O)c4ccc5c(c4)OCCO5)s3)cc2)CC1
Activity (HeLa [1]): Active
Activity (HeLa [2]): 5%
Activity (MDA-MB-453): Toxic
Time (HeLa [3]): 152 min
Activity (HeLa [4]): Active
Activity (A2058 [5]): 60%
IC50 (RKO): 1.6 µM
Activity (A2058 [6]): 57%
Activity (A2058 [7]): 36%
Activity (COLO 205): Toxic
Activity (HeLa [8]): 12%
Activity (HeLa [9]): Active
Activity (HeLa [10]): 9%
Activity (A2058 [12]): inactive
Activity (HeLa [13]): 4%
Activity (HeLa [14]): Active
Activity (HeLa [16]): Active
Activity (HeLa [17]): Active
Activity (HeLa [18]): 10%
Time (HeLa [19]): 2 h
Activity (HeLa [20]): 1%
Activity (HeLa [21]): 43%
Activity (NCI-H460): Toxic
Activity [24]: 7%
